From ChEMBL document CHEMBL4014347, “Targeting Mycolic Acid Transport by Indole-2-carboxamides for the Treatment of Mycobacterium abscessus Infections” (J Med Chem, 2017)
Activity calls are given as the source filed them.

Experiments:
[1] = system: Mycobacteroides abscessus; test: Antibacterial activity against Mycobacterium abscessus CIP104536 smooth variant expressing tdTomato infected in PMA activated THP-1 macrophages assessed as protection against […] infection after 4 days post treatment by microscopic method; type: functional
Outline: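 THP-1 macrophages, PMA-differentiated, infected with tdTomato-expressing M. abscessus, amikacin-treated and drug-exposed as in the CFU assay; at 96 h, bacteria-containing macrophages counted under fluorescence microscopy (4297 total cells) to give percentage of infected cells.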

[2] = system: Mycobacteroides abscessus; test: Antibacterial activity against Mycobacterium abscessus CIP104536 smooth variant assessed as reduction in viable colony forming unit at 8 ug/ml after 4 days by time-kill assay; type: functional
Outline: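 Set up as microdilution MIC plates in cation-adjusted Mueller−Hinton broth with smooth CIP 104536; serial dilutions plated after 0, 24, 48, 72 and 96 h of drug exposure; CFU counted after 4 days at 30 °C; mean of triplicate log10 values, representative of three independent experiments.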

[3] = system: Mycobacteroides abscessus; test: Antibacterial activity against Mycobacterium abscessus CIP104536 smooth variant infected in PMA activated THP-1 macrophages assessed as reduction in viable colony forming unit at 96 ug/ml measured upto 4 days post treatment by fluorescence microscopic method; type: functional
Outline: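 THP-1 cells in RPMI with 10% FBS, differentiated with 20 ng/mL PMA for 48 h at 37 °C; infected at MOI 1:2 for 2 h under 5% CO2; washed, 200 μg/mL amikacin for 1 h, washed; drug medium renewed daily; lysed in 1% Triton X100 at 0, 48, 96 h and plated for CFU; triplicates, two independent experiments.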

[4] = system: Mycobacteroides abscessus; test: Antibacterial activity against Mycobacterium abscessus CIP104536 after 3 to 5 days by two fold serial dilution method; type: functional
Outline: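 Broth microdilution per CLSI in cation-adjusted Mueller–Hinton broth; exponential-phase inoculum 5 × 10^6 CFU/mL; two-fold serial dilutions from highest concentration, solvent wells as control; 30 °C for 3−5 days; MIC read visually and confirmed by absorbance at 560 nm; triplicate on three independent occasions.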

[5] = system: Mycobacterium tuberculosis; test: Antibacterial activity against Mycobacterium tuberculosis by AlamarBlue assay; type: functional
[6] = system: Vero; test: Cytotoxicity against African green monkey Vero cells; type: cell-based; conditions: Chlorocebus sabaeus
[7] = Selectivity index, ratio of IC50 for African green monkey Vero cells to MIC=<90 for Mycobacterium tuberculosis; type: toxicity; conditions: read-out: Selectivity Index
[8] = Selectivity index, ratio of IC50 for African green monkey Vero cells to MIC for Mycobacterium abscessus CIP104536; type: toxicity; conditions: read-out: Selectivity Index
[9] = system: Mycobacteroides abscessus; test: Antibacterial activity against CF patient derived Mycobacterium abscessus subsp. abscessus isolate 2524 rough variant after 3 to 5 days by two fold serial dilution method; type: functional
Outline: (§1)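 Broth microdilution in cation-adjusted Mueller−Hinton broth per CLSI; inoculum 5 × 10^6 CFU/mL of exponential-phase bacteria; two-fold serial dilutions, solvent-only wells as control; 30 °C for 3−5 days; MIC read visually and confirmed by absorbance at 560 nm; triplicate on three independent occasions.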

[10] = system: Mycobacteroides abscessus; test: Antibacterial activity against CF patient derived Mycobacterium abscessus subsp. abscessus isolate 2648 rough variant after 3 to 5 days by two fold serial dilution method; type: functional; outline: as §1
[11] = system: Mycobacteroides abscessus; test: Antibacterial activity against non CF patient derived Mycobacterium abscessus subsp. abscessus isolate 3022 rough variant after 3 to 5 days by two fold serial dilution method; type: functional; outline: as §1
[12] = system: Mycobacteroides abscessus; test: Antibacterial activity against CF patient derived Mycobacterium abscessus subsp. abscessus rough variant after 3 to 5 days by two fold serial dilution method; type: functional; outline: as §1
[13] = system: Mycobacteroides abscessus; test: Antibacterial activity against non CF patient derived Mycobacterium abscessus subsp. abscessus isolate CIP104536 smooth variant after 3 to 5 days by two fold serial dilution method; type: functional; outline: as §1
[14] = system: Mycobacteroides abscessus; test: Antibacterial activity against non CF patient derived Mycobacterium abscessus subsp. abscessus isolate CIP104536 rough variant after 3 to 5 days by two fold serial dilution method; type: functional; outline: as §1
[15] = system: Mycobacteroides abscessus; test: Antibacterial activity against CF patient derived Mycobacterium abscessus subsp. abscessus isolate 3321 smooth variant after 3 to 5 days by two fold serial dilution method; type: functional; outline: as §1
[16] = system: Mycobacteroides abscessus; test: Antibacterial activity against CF patient derived Mycobacterium abscessus subsp. abscessus isolate 1298 smooth variant after 3 to 5 days by two fold serial dilution method; type: functional; outline: as §1
[17] = system: Mycobacteroides abscessus; test: Antibacterial activity against non CF patient derived Mycobacterium abscessus subsp. abscessus isolate 2587 smooth variant after 3 to 5 days by two fold serial dilution method; type: functional; outline: as §1
[18] = system: Mycobacteroides abscessus; test: Antibacterial activity against CF patient derived Mycobacterium abscessus subsp. abscessus isolate 2069 smooth variant after 3 to 5 days by two fold serial dilution method; type: functional; outline: as §1
[19] = system: Mycobacteroides abscessus; test: Antibacterial activity against CF patient derived Mycobacterium abscessus subsp. abscessus smooth variant after 3 to 5 days by two fold serial dilution method; type: functional; outline: as §1
[20] = system: Mycobacteroides abscessus; test: Antibacterial activity against CF patient derived Mycobacterium abscessus subsp. massiliense isolate 210 rough variant after 3 to 5 days by two fold serial dilution method; type: functional; outline: as §1
[21] = system: Mycobacteroides abscessus; test: Antibacterial activity against Addison's disease patient derived Mycobacterium abscessus subsp. massiliense isolate CIP108297 rough variant after 3 to 5 days by two fold serial dilution method; type: functional; outline: as §1
[22] = system: Mycobacteroides abscessus; test: Antibacterial activity against Addison's disease patient derived Mycobacterium abscessus subsp. massiliense isolate CIP108297 smooth variant after 3 to 5 days by two fold serial dilution method; type: functional; outline: as §1
[23] = system: Mycobacteroides abscessus; test: Antibacterial activity against CF patient derived Mycobacterium abscessus subsp. massiliense isolate 111 smooth variant after 3 to 5 days by two fold serial dilution method; type: functional; outline: as §1
[24] = system: Mycobacteroides abscessus; test: Antibacterial activity against CF patient derived Mycobacterium abscessus subsp. massiliense isolate 212 smooth variant after 3 to 5 days by two fold serial dilution method; type: functional; outline: as §1
[25] = system: Mycobacteroides abscessus; test: Antibacterial activity against CF patient derived Mycobacterium abscessus subsp. massiliense isolate 185 smooth variant after 3 to 5 days by two fold serial dilution method; type: functional; outline: as §1
[26] = system: Mycobacteroides abscessus; test: Antibacterial activity against CF patient derived Mycobacterium abscessus subsp. massiliense isolate 140 smooth variant after 3 to 5 days by two fold serial dilution method; type: functional; outline: as §1
[27] = system: Mycobacteroides abscessus; test: Antibacterial activity against CF patient derived Mycobacterium abscessus subsp. massiliense isolate 100 smooth variant after 3 to 5 days by two fold serial dilution method; type: functional; outline: as §1
[28] = system: Mycobacteroides abscessus; test: Antibacterial activity against CF patient derived Mycobacterium abscessus subsp. massiliense isolate 107 smooth variant after 3 to 5 days by two fold serial dilution method; type: functional; outline: as §1
[29] = system: Mycobacteroides abscessus; test: Antibacterial activity against CF patient derived Mycobacterium abscessus subsp. massiliense isolate 122 smooth variant after 3 to 5 days by two fold serial dilution method; type: functional; outline: as §1
[30] = system: Mycobacteroides abscessus; test: Antibacterial activity against CF patient derived Mycobacterium abscessus subsp. massiliense isolate 120 smooth variant after 3 to 5 days by two fold serial dilution method; type: functional; outline: as §1
[31] = Antibacterial activity against non CF patient derived Mycobacterium abscessus subsp. bolletii isolate 19 rough variant after 3 to 5 days by two fold serial dilution method; type: functional; conditions: Mycobacteroides abscessus; outline: as §1
[32] = Antibacterial activity against CF patient derived Mycobacterium abscessus subsp. bolletii isolate 108 rough variant after 3 to 5 days by two fold serial dilution method; type: functional; conditions: Mycobacteroides abscessus; outline: as §1
[33] = Antibacterial activity against non CF patient derived Mycobacterium abscessus subsp. bolletii isolate 17 smooth variant after 3 to 5 days by two fold serial dilution method; type: functional; conditions: Mycobacteroides abscessus; outline: as §1
[34] = Antibacterial activity against CF patient derived Mycobacterium abscessus subsp. bolletii isolate 97 smooth variant after 3 to 5 days by two fold serial dilution method; type: functional; conditions: Mycobacteroides abscessus; outline: as §1
[35] = Antibacterial activity against CF patient derived Mycobacterium abscessus subsp. bolletii isolate 114 smooth variant after 3 to 5 days by two fold serial dilution method; type: functional; conditions: Mycobacteroides abscessus; outline: as §1
[36] = Antibacterial activity against CF patient derived Mycobacterium abscessus subsp. bolletii isolate 116 smooth variant after 3 to 5 days by two fold serial dilution method; type: functional; conditions: Mycobacteroides abscessus; outline: as §1
[37] = Antibacterial activity against CF patient derived Mycobacterium abscessus subsp. bolletii isolate 112 rough variant after 3 to 5 days by two fold serial dilution method; type: functional; conditions: Mycobacteroides abscessus; outline: as §1
[38] = Antibacterial activity against Mycobacterium abscessus subsp. bolletii isolate CIP108541 smooth variant after 3 to 5 days by two fold serial dilution method; type: functional; conditions: Mycobacteroides abscessus; outline: as §1
[39] = system: Mycobacteroides abscessus; test: Antibacterial activity against Mycobacterium abscessus CIP104536 smooth variant assessed as reduction in viable colony forming unit at […] after 4 days by time-kill assay; type: functional
[40] = system: Mycobacteroides abscessus; test: Antibacterial activity against Mycobacterium abscessus CIP_OK4-10 harboring MAB_4508 g925c/A309P mutant after 3 to 5 days by two fold serial dilution method; type: functional; outline: as §1
[41] = system: Mycobacteroides abscessus; test: Antibacterial activity against Mycobacterium abscessus CIP_PIPD1 harboring MAB_4508 g925c/A309P mutant after 3 to 5 days by two fold serial dilution method; type: functional; outline: as §1
[42] = system: Mycobacteroides abscessus; test: Antibacterial activity against Mycobacterium abscessus CIP104536 smooth variant harboring pMV261 MAB_4508 wild type at 0.5 to 1 ug/ml after 3 days; type: functional
Outline: (§2)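 M. abscessus overexpressing wild-type or A309P MAB_4508 from pMV261 plated on 7H10 agar with 10% OADC containing drug; plates incubated at 30 °C for 3 days before growth inspection.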

[43] = system: Mycobacteroides abscessus; test: Antibacterial activity against Mycobacterium abscessus CIP104536 smooth variant harboring pMV261 MAB_4508_A309P mutant at 0.5 to 1 ug/ml after 3 days; type: functional; outline: as §2
[44] = system: Mycobacteroides abscessus; test: Inhibition of MmpL3 in Mycobacterium abscessus CIP104536 smooth variant assessed as reduction in trehalose dimycolate synthesis up to 6.2 ug/ml preincubated for 1 hr followed by [14C]acetic acid addition measured after 2 hrs by TLC based autoradiography analysis
Outline: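 Exponential cultures in 7H9 with OADC exposed to increasing drug concentrations for 1 h at 37 °C with agitation, then labelled with 1 μCi/mL [14C]acetate (56 mCi/mmol) for 2 h; apolar lipids (TMM, TDM) run on TLC in chloroform/methanol/water 40:8:1; MAME and arabinogalactan-bound mycolates in petroleum ether/acetone 95:5; autoradiography.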

[45] = system: Mycobacterium tuberculosis; test: Inhibition of C-terminal His-tagged Mycobacterium tuberculosis Ag85C expressed in Escherichia coli C41 (DE3) at 2.5 to 50 uM after 1 hr by resorufin butyrate-based fluorescence assay
Outline: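 Purified Ag85C mycolyltransferase activity measured with the fluorescent probe resorufin butyrate; compounds tested at 2.5 to 50 μM.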

C[C@@H](O)[C@H]1C(=O)N2C(C(=O)O)=C(SCCNC=N)C[C@H]12
active: Activity [1] | Activity [2] | Activity [3]

O=C(NC1CCCCCC1)c1cc2ccc(Br)cc2[nH]1
≥ 512: selectivity ratio [8]
inactive: Activity [43] | inhibition [45]
0.0313 µg/mL: MIC=<90 [5]
active: Activity [39] | Activity [42] | inhibition [44] Dose-dependent effect
0.25 µg/mL: MIC [17] | MIC [22] | MIC [28] | MIC [34]
0.0625 µg/mL: MIC [14] | MIC [37]
0.125 µg/mL: MIC [4] | MIC [9] | MIC [10] | MIC [11] | MIC [12] | MIC [13] | MIC [15] | MIC [16] | MIC [18] | MIC [19] | MIC [20] | MIC [21] | MIC [23] | MIC [24] | MIC [25] | MIC [26] | MIC [27] | MIC [29] | MIC [30] | MIC [31] | MIC [33] | MIC [35] | MIC [38]
0.5 µg/mL: MIC [32]
1 µg/mL: MIC [36]
≥ 64 µg/mL: IC50 [6]
≥ 2050: selectivity ratio [7]
32 µg/mL: MIC [40] | MIC [41]
